Data set [1] addresses T1, Mutant Magnetospirillum gryphiswaldense cereblon isoform 4 (MsCI4^WW/FF) (Magnetospirillum gryphiswaldense, UniProt A4TVL0, W36F/W59F).
T1 sequence (A4TVL0 1-124 W36F/W59F): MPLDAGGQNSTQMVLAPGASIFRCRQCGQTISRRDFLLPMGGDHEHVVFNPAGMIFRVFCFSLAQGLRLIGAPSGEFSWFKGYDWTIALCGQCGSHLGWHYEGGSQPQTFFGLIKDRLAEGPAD
The conditions noted are these: read-out: published Kd of MANT-uracil to MsCI4^WW/FF; cited from earlier work.

Data set [2] addresses KEAP1 (Homo sapiens, UniProt Q14145). The experiment in a line: KEAP1 degradation in HepG2 cells by western blotting. It is filed as cell-based. The following applies: for reduction of KEAP1 level: HepG2, 1 μM, 6 h. The essentials:
(§1)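 CRBN-knockdown HepG2 clones were made with pGIPZ lentiviral shRNA (virus from transfected HEK293T, with 5 μg/mL polybrene) and GFP-FACS sorting. Lysates were western blotted and densitometry came from three independent experiments.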
(In general: Immunoblotting shows a protein as a band on a membrane.)

The target in data set [3] is T1, Mutant Magnetospirillum gryphiswaldense cereblon isoform 4 (MsCI4^WW/FF). The data set can be described thus: FRET-based competitive binding assay. In outline:
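Competitive FRET binding used mutant cereblon isoform 4 (MsCI4WW/FF) with the reporter ligand MANT-uracil. Buffer was 20 mM Tris pH 7.5, 150 mM NaCl, 5 mM 2-mercaptoethanol, final DMSO ≤0.02%. Tryptophan was read at ex 295/em 350 nm and FRET emission at 440 nm. Ligands were titrated to reduce the FRET signal, with MANT-uracil autofluorescence as blank and thalidomide as positive control; triplicates.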

For data set [4], the system named is NRF2. The data set can be described thus: Nuclear translocation of NRF2 in HepG2 cells. It is filed as cell-based, human.
Data set [5] addresses T2, KEAP1 (Mus musculus, UniProt Q9Z2X8). The data set can be described thus: KEAP1 degradation in AML12 cells by western blotting. Format: cell-based. In outline: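 AML12 cells got test compound for 24 h over a concentration series (DC50/Dmax) or 100 nM over a time course (DT50). Co-treatments: MG132 5 μM with 100 or 300 nM for 4 h; CQ 20 μM for 18 h, then 100 or 300 nM for 6 h; pomalidomide or TD-165 1 μM for 3 h, then 100 nM for 6 h. KEAP1 was read by western blot (RIPA, SDS-PAGE, PVDF, ECL) with densitometry from three independent experiments.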

Data set [6] can be described thus: In vivo pharmacokinetics in ICR mice. On the set-up: species or system mouse. The following applies: for AUC / AUC(0-t) / Cmax / MRT / half-life: male, ICR, mouse, plasma. The essentials: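 Male ICR mice (7–8 weeks, 30–35 g) received test compound at 3 mg/kg IP or PO. Plasma concentration–time profiles were measured and PK parameters were derived by non-compartmental analysis.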

Data set [7] deals with CRBN (Homo sapiens, UniProt Q96SW2). The experiment in a line: CRBN protein level in HepG2 cells by western blotting. Format: cell-based. The conditions noted are these: HepG2, 100 or 300 nM, 24 h. In outline:
as §1

Data set [8] has as its system AML12 cells. The data set can be described thus: APAP-induced mitochondrial ROS. Format: cell-based, mouse. The conditions noted are these: AML12, APAP 5 mM, 8 h. The essentials:
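AML12 cells were exposed to 5 mM APAP with or without test compound for 8 h. They were then stained with 5 μM MitoSOX Red (mitochondrial ROS, red fluorescence) or 0.25 μg/mL JC-1 (green monomer fluorescence, rising as membrane potential falls). Intensities were read by flow cytometry; means ± SEMs, n = 3 per group.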

The subject of data set [9] is NRF2. The data set can be described thus: Nuclear translocation of NRF2 in AML12 cells. It is filed as cell-based, mouse. In outline:
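Nuclear fractionation: AML12 cells got test compound 300 nM for indicated times. Cells were pelleted (4000 G, 4 °C), extracted in nuclear buffer, frozen, then spun at 15,000 G for 20 min. Fractions were BCA-quantified and western blotted (GAPDH cytosolic, Lamin B nuclear loading controls), with densitometry from three independent experiments. Immunofluorescence: 100 or 300 nM for 3 h, 4% PFA, 0.1% Triton X-100, NRF2 stain, DAPI, confocal imaging.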

Data set [10] deals with HMOX1, NQO1, GCLC and GCLM (the target genes of NRF2). The experiment in a line: NRF2 target gene expression by qRT-PCR in HepG2 cells. It is filed as cell-based, human. The following applies: HepG2, 100 nM. In outline:
(§2)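 Cells got test compound 100 nM for indicated times. RNA was extracted with TRIzol, reverse-transcribed, and HMOX1, NQO1, GCLC and GCLM were quantified by qRT-PCR. Values were normalized to GAPDH and expressed as relative levels by ΔΔCt.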
(In general: Real-time PCR tracks product formation cycle by cycle.)

Data set [11] concerns C57BL/6 N male mice. The experiment in a line: Acetaminophen. Format: in vivo, mouse.
Data set [12] has as its system primary mouse hepatocytes. The data set can be described thus: APAP-induced ROS generation. The conditions noted are these: 100 nM 6 h before APAP 20 mM. Format: cell-based. In outline:
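Primary hepatocytes came from 8–10-week male C57BL6/N mice by collagenase perfusion and were cultured in medium 199 with 10% FBS, 10 nM dexamethasone and 23 mM HEPES. The next day cells got test compound 100 nM for 6 h, then 50 μM DCF-DA (serum-free, 30 min, 37 °C), a wash and 20 mM APAP. Fluorescence (ex488/em525) was read every 20 min for 10 h; n = 4 per group.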

The test system of data set [13] is AML12 cells. The experiment in a line: APAP-induced loss of cell viability. The following applies: AML12, APAP 15 mM, 24 h, MTT. It is filed as cell-based, mouse.
The target in data set [14] is T2, KEAP1. The data set can be described thus: KEAP1 degradation in primary mouse hepatocytes by western blotting. Format: cell-based. The conditions noted are these: 1 to 1000 nM, 24 h. The essentials: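 Primary hepatocytes from male C57BL6/N mice were collagenase-perfused and plated in medium 199 with 10% FBS, 10 nM dexamethasone and 23 mM HEPES. […] KEAP1 was read by western blot. DC50 and Dmax came from densitometry of three independent experiments.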

Data set [15] deals with HMOX1, NQO1, GCLC and GCLM (the target genes of NRF2). The data set can be described thus: NRF2 target gene expression by qRT-PCR in AML12 cells. It is filed as cell-based, mouse. The following applies: AML12, 100 nM. The essentials:
as §2

In data set [16] the test system is AML12 cells. The experiment in a line: APAP-induced ROS generation. It is filed as cell-based, mouse. The following applies: AML12, APAP 5 mM, 4 h, 300 nM of SD2267. In outline: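 AML12 mouse hepatocytes (DMEM/F-12, 10% FBS, ITS-pyruvate, dexamethasone 40 ng/mL) were seeded and exposed the next day to 5 mM APAP with or without test compound. After 4 h, cells were loaded with 50 μM DCF-DA in serum-free medium for 30 min at 37 °C and washed. Fluorescence was read at ex488/em525.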

Setting [17] is: SD2267 3 mg/kg IP 2 h after APAP 250 mg/kg IP, 6 h.

Each structure is given as a SMILES string.

Sequence of KEAP1 (Homo sapiens, UniProt Q14145) (Q14145 whole entry): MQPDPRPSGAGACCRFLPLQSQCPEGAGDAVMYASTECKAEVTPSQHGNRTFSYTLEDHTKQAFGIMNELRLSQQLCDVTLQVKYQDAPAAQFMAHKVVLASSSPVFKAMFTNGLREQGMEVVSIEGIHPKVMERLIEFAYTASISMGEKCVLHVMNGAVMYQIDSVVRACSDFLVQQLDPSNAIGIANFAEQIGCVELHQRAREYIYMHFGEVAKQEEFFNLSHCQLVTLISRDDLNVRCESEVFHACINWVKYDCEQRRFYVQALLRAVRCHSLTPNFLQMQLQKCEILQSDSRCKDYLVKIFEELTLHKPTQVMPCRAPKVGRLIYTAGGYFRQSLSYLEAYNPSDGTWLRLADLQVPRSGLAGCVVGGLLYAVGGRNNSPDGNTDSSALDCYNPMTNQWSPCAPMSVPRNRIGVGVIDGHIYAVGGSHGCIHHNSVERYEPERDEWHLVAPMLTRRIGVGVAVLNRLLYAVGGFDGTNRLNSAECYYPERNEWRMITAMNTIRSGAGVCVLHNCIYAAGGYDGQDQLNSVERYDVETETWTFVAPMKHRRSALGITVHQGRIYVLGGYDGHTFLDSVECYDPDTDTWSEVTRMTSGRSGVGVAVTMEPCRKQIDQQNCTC
T2 sequence (Q9Z2X8 whole entry): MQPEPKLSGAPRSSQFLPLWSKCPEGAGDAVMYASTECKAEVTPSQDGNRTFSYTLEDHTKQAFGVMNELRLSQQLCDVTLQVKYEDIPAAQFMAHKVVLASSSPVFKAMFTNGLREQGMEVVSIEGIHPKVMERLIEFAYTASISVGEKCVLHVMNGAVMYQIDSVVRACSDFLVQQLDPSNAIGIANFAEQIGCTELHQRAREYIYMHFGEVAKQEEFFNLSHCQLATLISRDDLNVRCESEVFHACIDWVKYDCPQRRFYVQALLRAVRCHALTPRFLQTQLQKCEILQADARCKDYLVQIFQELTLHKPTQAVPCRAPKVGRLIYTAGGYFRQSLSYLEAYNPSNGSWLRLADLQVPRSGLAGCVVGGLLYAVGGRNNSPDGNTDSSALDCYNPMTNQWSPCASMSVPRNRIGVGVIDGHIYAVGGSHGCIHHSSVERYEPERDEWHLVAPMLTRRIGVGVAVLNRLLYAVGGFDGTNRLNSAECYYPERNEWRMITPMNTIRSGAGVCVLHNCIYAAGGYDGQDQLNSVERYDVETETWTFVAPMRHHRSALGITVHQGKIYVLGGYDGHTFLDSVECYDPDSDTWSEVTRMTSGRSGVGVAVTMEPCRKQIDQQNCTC
Sequence of CRBN (Q96SW2 whole entry): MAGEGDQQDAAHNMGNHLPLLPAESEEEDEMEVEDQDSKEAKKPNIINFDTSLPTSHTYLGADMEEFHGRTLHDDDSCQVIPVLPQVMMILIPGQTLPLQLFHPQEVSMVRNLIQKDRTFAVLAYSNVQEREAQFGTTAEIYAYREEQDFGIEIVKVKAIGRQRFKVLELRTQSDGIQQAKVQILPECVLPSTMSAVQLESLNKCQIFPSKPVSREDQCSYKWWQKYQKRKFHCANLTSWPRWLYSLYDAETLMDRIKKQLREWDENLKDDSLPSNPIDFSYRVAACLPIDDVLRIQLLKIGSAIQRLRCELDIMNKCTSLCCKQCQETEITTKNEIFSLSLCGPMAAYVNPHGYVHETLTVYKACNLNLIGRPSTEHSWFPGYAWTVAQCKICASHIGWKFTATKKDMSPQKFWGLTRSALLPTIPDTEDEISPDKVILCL

With `CNc1ccccc1C(=O)NCCn1ccc(=O)[nH]c1=O` [MANT-uracil, 1-(N-2-MANT-imidoethyl)-uracil], the Kd in data set [1] was 3300 nM.
Turning to `Cc1ccc(C(CC(=O)O)c2cc(OCCCCCCCCNc3ccc4c(c3)C(=O)N(C3CCC(=O)NC3=O)C4=O)c3c(c2)nnn3C)cc1CN1C[C@@H](C)Oc2ccccc2S1(=O)=O` (stereo partly drawn) [SD2268], in [2], the “reduction of KEAP1 level” value is listed as 7%. Further, the affinity in [3], expressed as Ki, was 8150 ± 5710 nM.
Turning to `Cc1ccc(C(CC(=O)O)c2cc(OCCCCCCCCNc3cccc4c3C(=O)N(C3CCC(=O)NC3=O)C4=O)c3c(c2)nnn3C)cc1CN1C[C@@H](C)Oc2ccccc2S1(=O)=O` (stereo partly drawn) [SD2267], in data set [4] (HepG2, 100 nM, within 3 h), the “Nuclear NRF2 (nuclear fractionation, western blotting)” value is “significantly upregulated”. For the same molecule, in [4] (HepG2, 100 or 300 nM, 3 h), the “amount and nuclear localization of NRF2 (immunofluorescence, confocal microscopy)” value is reported as “increased”. Further, in data set [5] (AML12, 100 nM), the “Half-life (DT50) of KEAP1” value came to 2.2 h. Further, the “KEAP1 degradation under autophagy inhibition by chloroquine” value in data set [5] (AML12, CQ 20 μM 18 h prior to SD2267 100 or 300 nM 6 h) is on record as “did not abolish”. In addition, the “KEAP1 degradation in the presence of pomalidomide or TD-165” value in [5] (AML12, POM 1 μM or TD-165 1 μM 3 h prior to SD2267 100 nM 6 h) is listed as “attenuated”. The “KEAP1 degradation in the presence of MG132” value in data set [5] (AML12, SD2267 100 or 300 nM, MG132 5 μM, 4 h) was “could not degrade KEAP1”. Besides, the maximal degradation (Dmax) (in general, the largest share of the target that was removed) at 0.3 µM in data set [5] (AML12, read-out: maximum degradation efficacy (Dmax)) is 76.5%. In addition, the DC50 in [5] (read-out: half-maximal degradation concentration (DC50), AML12, 24 h, 1 to 1000 nM) was 16.8 nM. Further, the “Half-life (DT50) of KEAP1” value in data set [2] (HepG2, 100 nM) is on record as 2.6 h. Also, the “reduction of KEAP1 level” value in data set [2] stood at 64%. Moreover, the Dmax at 0.3 µM in data set [2] (HepG2, read-out: maximum degradation efficacy (Dmax)) is 82.3%. The DC50 in [2] (read-out: half-maximal degradation concentration (DC50), HepG2, 24 h, 1 to 1000 nM) stood at 8.1 nM. In data set [2] (shCRBN #10 HepG2, 100 or 300 nM, 24 h), the “KEAP1 levels in CRBN knockdown cells” value is on record as “not affected”. Further, the “KEAP1 degradation in control cells” value in data set [2] (shCon HepG2, 100 or 300 nM, 24 h) was “effectively degraded KEAP1”. The Tmax in data set [6] (PO, 3 mg/kg, mice, n = 3, median with range) is 80 [60–120] min. For the same molecule, in data set [6] (ip, 3 mg/kg), the AUC (commonly concentration integrated over time) is 7800 ng·h/mL; the AUC(0-t) (commonly the area under the concentration-time curve up to a stated or last time point) was 7720 ng·h/mL; the Cmax (in general, the peak of the concentration-time curve) came out at 1970 ± 870 ng/mL; the MRT (commonly the average time that molecules of a dose stay in the body) is 4.83 h. Further, the half-life (as a rule, how long it takes for the measured level to halve) in data set [6] (ip, 3 mg/kg) was 3.67 ± 0.283 h. Further, in data set [6] (po, 3 mg/kg), the AUC is 597 ng·h/mL, the AUC(0-t) is 497 ng·h/mL, the Cmax turned out to be 172 ± 116 ng/mL and the MRT is 12.1 h. Further, the half-life in [6] (po, 3 mg/kg) turned out to be 12.3 ± 1.7 h. For the same molecule, the oral bioavailability result in data set [6] (oral parameters much lower than those of IP) is reported as “low oral bioavailability”. Moreover, in [7], the CRBN degradation result is on record as “not degraded”. In data set [8], the “APAP-induced increment of JC-1 green fluorescence intensity” value is given as “significantly reduced” and the “MitoSOX Red fluorescence intensity versus APAP only” value was “significantly lower”. Also, the “Nuclear NRF2 (nuclear fractionation, western blotting)” value in data set [9] (AML12, 300 nM, within 3 h) is reported as “significantly upregulated”. For the same molecule, the “amount and nuclear localization of NRF2 (immunofluorescence, confocal microscopy)” value in data set [9] (AML12, 100 or 300 nM, 3 h) was “increased”. In addition, the “mRNA expression levels of NRF2 target genes” value in data set [10] was “significantly increased”. Also, the “KEAP1 protein level in the liver compared to APAP” value in [11] (1 mg/kg IP, western blotting, p = 0.08) is “a trend towards a decrease”. For the same molecule, in [11] (3 mg/kg IP), the “increase of liver protein level of NRF2 and HO-1 versus APAP-only group” value is “significantly greater”; the “phosphorylation of JNK induced by APAP in liver” value is listed as “significantly reduced”. Further, in data set [11] (3 mg/kg, 2 h post-treatment after APAP 250 mg/kg), the “hepatic necrosis (HE staining)” value is reported as “significantly reduced”. Also, the “liver GSH to GSSG ratio decreased by APAP” value in data set [11] (1 or 3 mg/kg IP) was “significantly and dose-dependently recovered”. Besides, the “number of TUNEL-positive cells” value in data set [11] (APAP + 3 mg/kg of SD2267, 369 in APAP-treated mice, HPF x400) is 123 cells per HPF. Moreover, in data set [11] (setting [17]), the “decrease of APAP-induced serum ALT increase” value was roughly 1.9 fold and the “decrease of APAP-induced serum AST increase” value is roughly 2.2 fold. Also, the “APAP-induced ROS generation” value in [12] is on record as “significantly reduced”. The “cell viability decreased by APAP” value in data set [13] is recorded as “significantly recovered”. Moreover, the KEAP1 degradation result in [14] is “dose-dependently degraded”. The “mRNA expression levels of HMOX1, NQO1, GCLC and GCLM” value in data set [15] is recorded as “significantly increased”. In addition, the “APAP-induced increase of DCF-DA fluorescence intensity” value in data set [16] is “significantly attenuated”. Besides, the affinity in data set [3], expressed as Ki, was 57.7 ± 17.5 nM.
Regarding `Cc1ccc(C(CC(=O)O)c2cc(OCCCCNc3cccc4c3C(=O)N(C3CCC(=O)NC3=O)C4=O)c3c(c2)nnn3C)cc1CN1C[C@@H](C)Oc2ccccc2S1(=O)=O` (stereo partly drawn) [SD2269], the “reduction of KEAP1 level” value in [2] is listed as “no effect”. The Ki (in general, the equilibrium dissociation constant of an inhibitor or competing ligand from its target) in [3] was found to be 64.8 ± 13.2 nM.

The values are drawn from PMC10333676 (Redox Biology, 2023).
